# In the library only some 3.1% were active in any assay of this set; here they are far more common.
# HSF1 activator: increases HSF-1 driven luciferase reporter signal; NIH3T3-HGL HSF-1 luciferase reporter, MG132, 8 h; 100% = twice DMSO control signal; activation, % at 9 µM; hit rate 1.7% among 300,000; AID 504408;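 active means mean replicate activation of at least 50% with a set share of replicates each reaching 50%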;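 further: 0% = median of the neutral control wells and 100% = twice that signal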
# HSF1 inh: HSF1 inhibition; activity change, negative = inhibition, % at 7.5 µM (by protocol); NIH3T3-HGL HSE-luciferase, MG132-induced, luminescence 8 h; active compounds read low; hit rate 0.77% among 300,000;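 active means more than half of replicate wells show activity change below -50%, luminescence cut by over half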;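 further: luciferase reports HSF-1 transcriptional activity via heat shock element; 0% = median of DMSO wells and -100% = zero luminescence signal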
# HSP90 refold inh: inhibitors of HSP90 luciferase refolding in rabbit reticulocyte lysate; luciferase refolding luminescence, 3 h; inhibition, % at 5.6 µM; hit rate 0.91% among 290,000;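 active means inhibition above the screen-wide mean plus 3 SD, computed separately per campaign, cut at about 16% in these data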;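 further: 0% = DMSO wells and 100% = 60 µM geldanamycin wells; inhibitors lower the luminescence because luciferase stays unfolded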
# TbHK1 inh: T. brucei hexokinase 1 inhibition. recombinant TbHK1, G6PDH-coupled NADH A340. inhibition, % at 10 µM. hit rate 0.11% among 220,000. AID 1430;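 active means inhibition of 50% or more in the single-dose primary screen; inactive means inhibition below 50%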
# HKDC1 inh: HKDC1 (human) hexokinase inhibition. Q2TB90. recombinant HKDC1, G6PDH/diaphorase resazurin coupled fluorescence. inhibition, % at 20 µM. hit rate 0.16% among 340,000. AID 493160;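 active means inhibition above about 35% when tested at 20 µM, limit read from the data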;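 further: plate controls were DMSO wells with enzyme for no effect and DMSO wells lacking enzyme for full effect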
#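 Incubation: 90 min at room temperature in dark / Material: recombinant HKDC1 (HK5) hexokinase enzyme, produced in-house / Quantity: enzyme 5 µg/mL final / Compound: one dose of 20 µM, 1% DMSO / Reagent: glucose and ATP substrates / Buffer or medium: Tris pH 8.0 buffer with MgCl2, Tween-20, BSA, BME / Technique: resorufin fluorescence at 613 nm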
# Hsp70 act: switches on Hsp70 transcription; AID 1203; activation, % at 10 µM; HeLa Hsp70 promoter luciferase reporter, luminescence; scaled: vehicle 0, proteasome-inhibitor control 100%; hit rate 0.04% among 200,000;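 active means activation above the mean across all tested compounds plus 3 SD, cutoff set per campaign, cut at about 5.5% in these data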;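 further: 100% = MG132 at 30 µM as the positive control and 0% = DMSO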
# HSP90 inh confirm: HSP90 inhibition, confirmation assay; rabbit reticulocyte lysate, luciferase refolding luminescence, 3 h; shares compounds with HSP90 refold inh; hit rate 64% among 2,300; inhibition, % at 5.9 µM; in the data active means inhibition above about 18%;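 further: 0% = vehicle wells and 100% = reference inhibitor wells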
# luciferase ctr: firefly luciferase inhibition, HSP90 counter-screen. shares compounds with HSP90 refold inh. purified native firefly luciferase, luminescence. inhibition, % at 5.9 µM. hit rate 48% among 2,300;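 active means inhibition above the mean inhibition of all tested sample wells plus 3 SD, cut at about 10% in these data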;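 further: 0% = DMSO with luciferase and 100% = wells lacking luciferase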
# Target sequence (P08659 whole entry, looked up): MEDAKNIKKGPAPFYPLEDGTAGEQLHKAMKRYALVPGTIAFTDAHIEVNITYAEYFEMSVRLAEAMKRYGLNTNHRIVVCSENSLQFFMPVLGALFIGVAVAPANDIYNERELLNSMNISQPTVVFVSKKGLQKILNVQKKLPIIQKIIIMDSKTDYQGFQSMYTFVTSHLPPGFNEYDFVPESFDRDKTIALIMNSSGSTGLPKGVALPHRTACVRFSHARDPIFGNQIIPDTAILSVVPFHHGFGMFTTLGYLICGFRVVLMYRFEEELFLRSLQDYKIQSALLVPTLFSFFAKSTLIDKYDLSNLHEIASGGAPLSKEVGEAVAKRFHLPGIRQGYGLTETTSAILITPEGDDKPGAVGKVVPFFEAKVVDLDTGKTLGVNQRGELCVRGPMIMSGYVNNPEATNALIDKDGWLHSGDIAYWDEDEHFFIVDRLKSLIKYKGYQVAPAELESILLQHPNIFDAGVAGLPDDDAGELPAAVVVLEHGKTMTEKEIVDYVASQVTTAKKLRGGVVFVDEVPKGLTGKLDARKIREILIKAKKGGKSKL
# HKDC1 act conf: HKDC1 (human) activation, single-dose confirmed; shares compounds with HKDC1 inh; recombinant HKDC1, G6PDH/diaphorase resazurin fluorescence; active compounds read low; inhibition, % at 20 µM; hit rate 14% among 740; AID 504708;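 active means inhibition at or below a set negative limit, negative inhibition meaning the enzyme was activated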
# * marks the source's active call; other numbers are inactive results; · = no result shown.
SMILES,HSF1 activator,HSF1 inh,HSP90 refold inh,TbHK1 inh,HKDC1 inh,Hsp70 act,HSP90 inh confirm,luciferase ctr,HKDC1 act conf
Cc1ccc(NC2CCCN(C(=O)c3ccc4[nH]ccc4c3)C2)cc1C (configuration not stated),1,-1,1,·,7,·,·,·,·
CC1=NN(c2ccc(C(=O)O)cc2)C(=O)/C1=C\c1ccc(OC(=O)c2cccs2)cc1,5,-4,26*,4,9,0,5,17*,·
COC(=O)[C@]1(Cc2ccccc2)N[C@H](CN(C)S(=O)(=O)c2ccc(C(C)(C)C)cc2)[C@@H]2C(=O)N(Cc3ccccc3)C(=O)[C@@H]21,·,·,·,·,2,·,·,·,·
COc1ccc(C(NC(C)=O)c2cc(Cl)c3cccnc3c2O)cc1OC (configuration not stated),-18,-5,2,-6,-22,0,·,·,·
Cc1ccc2cc(CCNC(=O)c3ccc(S(=O)(=O)N4CCCCC4)cc3)c(=O)[nH]c2c1,12,3,35*,-6,40*,1,0,-4,40
CN(C)/C=C/C(=O)c1ccc2noc(-c3cccc(F)c3)c2c1,0,-8,2,·,5,·,·,·,·
CCOc1ccc(N)c(SSc2cc(OCC)ccc2N)c1,-22,-10,30*,·,-42,·,41*,9.6*,-27
COc1c(N2CCN(C(=S)Nc3ccc(F)cc3)C(C)C2)c(F)cc2c(=O)c(C(=O)O)cn(C3CC3)c12 (configuration not stated),-8,-3,-4,-3,1,0,·,·,·
NN(Cc1ccccc1)C(=S)Nc1ccc(Cl)c(Cl)c1,22,8,0,·,-2,·,·,·,·
Cc1ccc2nc(NC(=O)c3ccccn3)sc2c1,-25,-5,61*,-9,15,0,94*,88*,·
Cn1cccc1C(=O)NC(=O)COC(=O)C12CC3CC(CC(O)(C3)C1)C2,-69,-61*,43*,-2,-1,0,54*,44*,·
COc1cc(/C=N/N2CCN(C3c4ccccc4-c4ccccc43)CC2)cc(OC)c1O,1,6,-1,1,16,1,·,·,·
Cc1ccccc1NC(=S)N/N=C/c1ccc(O)cc1O,20,16,-1,-49,-42,·,·,·,-12
CC(C)C(=O)Nc1ccc(NC(=O)c2ccccn2)cn1,32,4,37*,-14,-2,-1,37*,27*,·
CCN(CC)Cc1cc(O)c(CN(CC)CC)cc1O,-8,1,0,10,47*,0,·,·,41
CSc1nc2ccccc2n1CC(=O)Nc1ccccc1,17,-2,5,9,-6,0,·,·,·
Cc1ccc(C)c(C(=O)COC(=O)c2cccc(N3C(=O)c4c(C)nc5ccccc5c4C3=O)c2)c1,-32,-34,27*,-12,-8,0,14,-3,·
Cc1ccc(NC(=O)CSc2n[nH]c(-c3cccnc3)n2)c(Br)c1,5,3,-2,·,12,·,·,·,·
COc1ccc(S(=O)(=O)N2CCOCC2)cc1NC(=O)CN1C(=O)NC2(CCCCC2C)C1=O (configuration not stated),·,·,·,·,-8,·,·,·,·
N/C(=N\OC(=O)c1ccc(Br)o1)c1ccccn1,38,16,23*,-1,-2,0,0,44*,·
CS(=O)(=O)c1ccc(C(=O)OCC(=O)NC(=O)Cc2ccccc2)cc1,-6,-4,·,·,35,·,·,·,-19
Cc1ccc(NC(=O)CNC2CCCCC2)cc1Cl,-8,2,4,·,-1,·,·,·,·
O=c1c(Br)c(N2CCCC2)cnn1-c1ccccc1,27,8,-1,20,5,0,·,·,·
CC(=O)Nc1ccc(NC2=C/C(=N/S(=O)(=O)c3cccs3)c3ccccc3C2=O)cc1,-94,-95*,55*,-18,44*,-1,67*,-8,52
Cc1ccccc1NC1=C/C(=N\S(=O)(=O)c2ccc(C(=O)O)cc2)c2ccccc2C1=O,-1,-9,98*,·,70*,·,96*,-11,71
O=C(O)c1ccc(S(=O)(=O)/N=C2\C=C(Nc3ccccc3F)C(=O)c3ccccc32)cc1,65*,51,92*,·,81*,·,94*,-15,76
